{"source": "ChEMBL document CHEMBL5674890", "about": "“Selective inhibition of CBP/p300 HAT by A-485 results in suppression of lipogenesis and hepatic gluconeogenesis” (Cell Death Dis, 2020)", "key": {"[1]": {"system": "Mus musculus", "assay": "Anti-obesity activity in C57BL/6 mouse supplemented with normal chow diet assessed as effect on random blood glucose at 20 mg/kg/day, ip administered for 1 week", "format": "functional, organism-based", "settings": "time 1.0 weeks", "outline": "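8-week-old male C57BL/6 mice on normal chow, ip 20 mg·kg−1·day−1 for 7 days. Blood glucose measured randomly fed or after 6 h or 16 h fasting, as the line states. Mean ± SEM, n = 5–9.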"}, "[2]": {"system": "Mus musculus", "assay": "Anti-obesity activity in 16 hrs fasted C57BL/6 mouse supplemented with normal chow diet assessed as decrease in blood glucose level at 20 mg/kg/day, ip administered for 1 week measured after 30 mins by intraperitoneal glucose tolerance test", "format": "functional, organism-based", "settings": "time 1.0 weeks", "outline": "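Male C57BL/6 mice on normal chow, 8 weeks old, given 20 mg·kg−1·day−1 ip daily for 7 days. After 16 h fasting, glucose 2 g/kg body weight ip; blood glucose read during the test. Mean ± SEM, n = 5–9; t test or ANOVA, P < 0.05.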"}, "[3]": {"system": "Mus musculus", "assay": "Anti-obesity activity in C57BL/6 mouse supplemented with normal chow diet assessed as decrease in hepatic G6Pc mRNA expression at 20 mg/kg/day, ip administered for 1 week measured a by RT-qPCR assay", "format": "functional, organism-based", "settings": "time 1.0 weeks", "outline": "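Liver G6Pc mRNA in 8-week-old normal-chow male C57BL/6 mice after 7 days ip at 20 mg·kg−1·day−1. Trizol RNA extraction, SYBR Green RT-qPCR. Mean ± SEM, n = 5–9.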"}, "[4]": {"system": "Mus musculus", "assay": "Inhibition of lipogenesis in C57BL/6 mouse supplemented with high-fat diet assessed as decrease in adipocyte size of WAT at 20 mg/kg/day, ip administered for 1 week", "format": "functional, organism-based", "settings": "time 1.0 weeks", "outline": "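Male C57BL/6 mice were fed high-fat diet for 14 weeks from 5 weeks of age, then injected ip with 20 mg·kg−1·day−1 for 7 days or given vehicle. Epididymal and inguinal WAT were weighed, examined by H&E, and analysed. Transcripts were measured by Trizol/SYBR Green RT-qPCR; proteins by western blot. n = 5–9; mean ± SEM.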"}, "[5]": {"system": "Mus musculus", "assay": "Inhibition of lipogenesis in C57BL/6 mouse supplemented with normal chow diet assessed as decrease in ACC mRNA expression at 20 mg/kg/day, ip administered for 1 week measured by RT-qPCR assay", "format": "functional, organism-based", "settings": "time 1.0 weeks", "outline": "(§1)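 Eight-week-old male C57BL/6 mice on normal chow were given 20 mg·kg−1·day−1 ip daily for 7 days or vehicle. Epididymal WAT was collected. Lipogenic, adipogenic and fatty-acid-oxidation transcripts were quantified by Trizol extraction and SYBR Green RT-qPCR. FAS, ACC, PPARγ and C/EBPα protein were assessed by western blot. n = 5–9; mean ± SEM.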"}, "[6]": {"system": "Mus musculus", "assay": "Inhibition of lipogenesis in C57BL/6 mouse supplemented with normal chow diet assessed as effect on CPT1alpha mRNA expression at 20 mg/kg/day, ip administered for 1 week measured by RT-qPCR assay", "format": "functional, organism-based", "settings": "time 1.0 weeks", "outline": "as §1"}, "[7]": {"system": "Mus musculus", "assay": "Inhibition of lipogenesis in C57BL/6 mouse supplemented with normal chow diet assessed as effect on MCAD mRNA expression at 20 mg/kg/day, ip administered for 1 week measured by RT-qPCR assay", "format": "functional, organism-based", "settings": "time 1.0 weeks", "outline": "as §1"}, "[8]": {"system": "Mus musculus", "assay": "Inhibition of lipogenesis in C57BL/6 mouse supplemented with normal chow diet assessed as decrease in C/EBPalpha protein expression at 20 mg/kg/day, ip administered for 1 week measured measured by western blot analysis", "format": "functional, organism-based", "settings": "time 1.0 weeks", "outline": "as §1"}, "[9]": {"system": "Adipocyte", "assay": "Inhibition of lipogenesis in mouse adipocytes isolated stromal vascular cells assessed as decrease in DGAT2 mRNA expression measured after 24 hrs by RT-qPCR assay", "format": "functional, cell-based", "outline": "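Stromal vascular cells from inguinal WAT of C57BL/6 mice, grown in DMEM/F12 + 10% FBS at 37 °C, 10% CO2. At confluence, induced 48 h with 5 μg/ml insulin, 1 μM dexamethasone, 0.5 mM isobutylmethylxanthine, then 6 days in 5 μg/ml insulin; fully differentiated day 8. Mature adipocytes exposed to inhibitor 24 h. Total RNA by Trizol, SYBR Green RT-qPCR; protein by western blot.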"}, "[10]": {"system": "Mus musculus", "assay": "Inhibition of hepatic lipogenesis in C57BL/6 mouse supplemented with normal chow diet assessed as effect on MCAD mRNA expression at 20 mg/kg/day, ip administered for 1 week measured by RT-qPCR assay", "format": "functional, organism-based", "settings": "time 1.0 weeks", "outline": "(§2)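 Normal-chow male C57BL/6 mice, 8 weeks old, were injected ip at 20 mg·kg−1·day−1 daily for 7 days or given vehicle. Liver RNA was extracted with Trizol, and fatty-acid-oxidation gene transcripts were quantified by SYBR Green RT-qPCR. n = 5–9; mean ± SEM.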"}, "[11]": {"system": "Mus musculus", "assay": "Inhibition of hepatic lipogenesis in C57BL/6 mouse supplemented with normal chow diet assessed as effect on ACADVL mRNA expression at 20 mg/kg/day, ip administered for 1 week measured by RT-qPCR assay", "format": "functional, organism-based", "settings": "time 1.0 weeks", "outline": "as §2"}, "[12]": {"system": "Hepatocyte", "assay": "Inhibition of lipogenesis in mouse primary hepatocytes assessed as increase in CPT1alpha mRNA expression at 3 uM in presence of 100 nM insulin and 5 to 25 mM glucose measured after 18 hrs by RT-qPCR assay", "format": "functional, cell-based", "outline": "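Primary hepatocytes isolated from C57BL/6 mice by two-step perfusion. Cells incubated 18 h with 3 μM inhibitor, with 0 or 100 nM insulin and 5 or 25 mM glucose. Transcripts quantified by SYBR Green RT-qPCR after Trizol RNA extraction; proteins by western blot of lysates. Mean ± SEM.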"}, "[13]": {"system": "Hepatocyte", "assay": "Inhibition of glucogenesis in mouse primary hepatocytes stimulated with 100 uM 8-Br-cAMP assessed as decrease in G6Pc mRNA expression at 3 uM in combination with 2 mM metformin measured by RT-qPCR assay", "format": "functional, cell-based", "outline": "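Primary mouse hepatocytes given 3 μM compound with 2 mM metformin in the presence of 100 μM 8-Br-cAMP. Gluconeogenic gene mRNA measured by SYBR Green RT-qPCR. Mean ± SEM, three independent experiments.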"}, "[14]": {"system": "Hepatocyte", "assay": "Inhibition of glucogenesis in mouse primary hepatocytes stimulated with 100 uM 8-Br-cAMP assessed as effect on pCREB protein expression at 3 uM measured after 1 hr by western blot analysis", "format": "functional, cell-based", "outline": "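Primary hepatocytes from C57BL/6 mice, isolated by two-step perfusion, were co-treated with 3 μM A-485 and 100 μM 8-Br-cAMP for 1 h. Phospho-CREB, phospho-AMPK and phospho-TORC2 were detected by western blot of cell lysates. Three independent experiments; mean ± SEM.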"}, "[15]": {"system": "Hepatocyte", "assay": "Inhibition of glucogenesis in mouse primary hepatocytes stimulated with 100 uM 8-Br-cAMP assessed as effect on PGC1alpha mRNA expression at 3 uM measured after 8 hrs by RT-qPCR assay", "format": "functional, cell-based", "outline": "(§3)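 Primary mouse hepatocytes treated with 3 μM compound and 100 μM 8-Br-cAMP for 8 h. Trizol RNA, SYBR Green RT-qPCR of the named transcript. Mean ± SEM, three independent experiments.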"}, "[16]": {"system": "Hepatocyte", "assay": "Inhibition of glucogenesis in mouse primary hepatocytes stimulated with 100 uM 8-Br-cAMP assessed as decrease in C/EBPalpha mRNA expression at 3 uM measured after 8 hrs by RT-qPCR assay", "format": "functional, cell-based", "outline": "as §3"}, "[17]": {"system": "Hepatocyte", "assay": "Inhibition of glucogenesis in mouse primary hepatocytes stimulated with 100 uM 8-Br-cAMP assessed as decrease in PEPCK mRNA expression at 3 uM measured after 8 hrs by RT-qPCR assay"}}, "note": "Activity calls are given as the source filed them. The rule behind the calls is not given here."}
{"smiles": "CNC(=O)Nc1ccc2c(c1)CCS21OC(=O)N(CC(=O)N(Cc2ccc(F)cc2)[C@@H](C)C(F)(F)F)C1=O", "note": "(some centres not stated)", "values": [{"measurement": "Activity", "setting": "[1]", "value": "inactive"}, {"measurement": "Activity", "setting": "[2]", "value": "Active"}, {"measurement": "Activity", "setting": "[3]", "value": "Active"}, {"measurement": "inhibition", "setting": "[4]", "value": "Active"}, {"measurement": "inhibition", "setting": "[5]", "value": "Active"}, {"measurement": "inhibition", "setting": "[6]", "value": "inactive"}, {"measurement": "inhibition", "setting": "[7]", "value": "inactive"}, {"measurement": "inhibition", "setting": "[8]", "value": "Active"}, {"measurement": "inhibition", "setting": "[9]", "value": "Active"}, {"measurement": "inhibition", "setting": "[10]", "value": "inactive"}, {"measurement": "inhibition", "setting": "[11]", "value": "inactive"}, {"measurement": "inhibition", "setting": "[12]", "value": "Active"}, {"measurement": "inhibition", "setting": "[13]", "value": "Active"}, {"measurement": "inhibition", "setting": "[14]", "value": "inactive"}, {"measurement": "inhibition", "setting": "[15]", "value": "inactive"}, {"measurement": "inhibition", "setting": "[16]", "value": "Active"}, {"measurement": "inhibition", "setting": "[17]", "value": "Active"}]}
